From ChEMBL document CHEMBL1135904, “Toward an optimal joint recognition of the S1' subsites of endothelin converting enzyme-1 (ECE-1), angiotensin converting enzyme (ACE), and neutral endopeptidase (NEP)” (J Med Chem, 2002) come the findings set out here.

A value given as a limit tells only on which side of the number the result lay.

Test [1] deals with T1, Neprilysin (Oryctolagus cuniculus, UniProt P08049).
T1 sequence (P08049 whole entry): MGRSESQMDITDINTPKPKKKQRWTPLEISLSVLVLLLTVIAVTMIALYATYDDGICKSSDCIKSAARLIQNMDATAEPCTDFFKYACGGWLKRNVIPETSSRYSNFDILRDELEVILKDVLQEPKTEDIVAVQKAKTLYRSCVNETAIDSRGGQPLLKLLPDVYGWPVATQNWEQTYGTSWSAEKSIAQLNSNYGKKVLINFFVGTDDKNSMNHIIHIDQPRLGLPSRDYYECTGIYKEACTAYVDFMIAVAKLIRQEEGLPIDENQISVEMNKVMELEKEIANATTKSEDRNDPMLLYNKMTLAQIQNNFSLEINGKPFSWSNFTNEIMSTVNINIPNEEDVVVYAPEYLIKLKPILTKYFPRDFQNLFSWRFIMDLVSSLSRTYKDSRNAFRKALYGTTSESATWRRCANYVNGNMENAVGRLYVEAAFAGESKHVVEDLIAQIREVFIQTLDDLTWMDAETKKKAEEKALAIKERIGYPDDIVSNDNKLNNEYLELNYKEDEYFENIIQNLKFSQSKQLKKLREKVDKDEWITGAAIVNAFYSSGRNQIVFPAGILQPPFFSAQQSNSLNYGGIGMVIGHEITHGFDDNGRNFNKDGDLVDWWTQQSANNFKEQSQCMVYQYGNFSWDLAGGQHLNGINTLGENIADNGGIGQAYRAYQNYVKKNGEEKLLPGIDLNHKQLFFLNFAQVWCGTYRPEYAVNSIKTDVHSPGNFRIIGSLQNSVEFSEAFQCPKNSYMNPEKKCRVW
Kind of test: (§1) Inhibition of neutral endopeptidase (NEP). The gist of the method:
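NEP purified from rabbit kidney (final 250 ng/mL) preincubated 10 min at 37 °C with or without increasing inhibitor concentrations in 50 mM Tris-HCl pH 7.4. Substrate Dansyl-Gly-(p-NO2)Phe-β-Ala (DGPA; Km 37 μM) added to 50 μM final. Reaction stopped after 1 h with DMSO. Fluorescence read at ex 340/em 530 nm.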

For test [2], the target named is T2, Angiotensin-converting enzyme (Rattus norvegicus, UniProt P47820).
T2 sequence (P47820 whole entry): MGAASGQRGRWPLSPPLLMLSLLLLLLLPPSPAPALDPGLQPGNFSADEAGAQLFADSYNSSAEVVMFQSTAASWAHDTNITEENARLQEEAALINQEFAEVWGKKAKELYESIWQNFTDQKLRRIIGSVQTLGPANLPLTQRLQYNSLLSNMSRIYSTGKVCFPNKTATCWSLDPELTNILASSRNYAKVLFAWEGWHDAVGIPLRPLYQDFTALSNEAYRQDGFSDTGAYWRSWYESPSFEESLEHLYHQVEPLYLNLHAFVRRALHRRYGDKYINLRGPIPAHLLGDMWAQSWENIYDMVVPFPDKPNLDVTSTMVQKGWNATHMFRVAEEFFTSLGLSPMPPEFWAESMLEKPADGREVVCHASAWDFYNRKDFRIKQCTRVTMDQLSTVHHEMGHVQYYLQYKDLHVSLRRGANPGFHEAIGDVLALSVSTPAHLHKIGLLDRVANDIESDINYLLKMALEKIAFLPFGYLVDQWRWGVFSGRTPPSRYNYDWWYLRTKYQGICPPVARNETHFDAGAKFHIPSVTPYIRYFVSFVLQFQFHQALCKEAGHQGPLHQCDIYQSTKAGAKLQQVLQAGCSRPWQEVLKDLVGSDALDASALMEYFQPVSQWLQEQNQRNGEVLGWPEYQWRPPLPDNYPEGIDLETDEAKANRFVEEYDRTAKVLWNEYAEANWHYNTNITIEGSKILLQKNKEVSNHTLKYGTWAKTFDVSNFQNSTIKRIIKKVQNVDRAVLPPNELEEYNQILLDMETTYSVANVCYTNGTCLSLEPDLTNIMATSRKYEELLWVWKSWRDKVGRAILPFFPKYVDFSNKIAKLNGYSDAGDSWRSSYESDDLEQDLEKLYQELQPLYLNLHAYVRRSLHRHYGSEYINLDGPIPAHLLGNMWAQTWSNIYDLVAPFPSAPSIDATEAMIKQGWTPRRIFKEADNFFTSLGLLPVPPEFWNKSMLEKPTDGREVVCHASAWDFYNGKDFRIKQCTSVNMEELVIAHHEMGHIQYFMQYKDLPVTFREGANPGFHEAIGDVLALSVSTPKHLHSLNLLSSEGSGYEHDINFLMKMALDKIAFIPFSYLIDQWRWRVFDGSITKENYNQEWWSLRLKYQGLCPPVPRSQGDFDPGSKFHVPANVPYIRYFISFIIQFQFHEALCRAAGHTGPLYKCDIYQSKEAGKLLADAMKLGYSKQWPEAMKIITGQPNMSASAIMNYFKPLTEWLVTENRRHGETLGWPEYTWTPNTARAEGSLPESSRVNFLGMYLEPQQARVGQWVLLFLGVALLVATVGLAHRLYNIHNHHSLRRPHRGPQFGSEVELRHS
Kind of test: Inhibition of Angiotensin I converting enzyme (ACE). The gist of the method:
(§2)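 ACE purified from rat testis, final 0.02 pmol/100 µL, preincubated 10 min at 37 °C with or without various inhibitor concentrations in 50 mM Tris/HCl/NaCl 1% pH 7.4. Then 50 µM N-Cbz-Phe-His-Leu (Km 50 µM) added for 30 min. Stopped with 2 N NaOH and diluted with water. Released His-Leu measured fluorometrically.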

Test [3] concerns the target T3, Endothelin-converting enzyme 1 (Homo sapiens, UniProt P42892).
T3 sequence (P42892 whole entry): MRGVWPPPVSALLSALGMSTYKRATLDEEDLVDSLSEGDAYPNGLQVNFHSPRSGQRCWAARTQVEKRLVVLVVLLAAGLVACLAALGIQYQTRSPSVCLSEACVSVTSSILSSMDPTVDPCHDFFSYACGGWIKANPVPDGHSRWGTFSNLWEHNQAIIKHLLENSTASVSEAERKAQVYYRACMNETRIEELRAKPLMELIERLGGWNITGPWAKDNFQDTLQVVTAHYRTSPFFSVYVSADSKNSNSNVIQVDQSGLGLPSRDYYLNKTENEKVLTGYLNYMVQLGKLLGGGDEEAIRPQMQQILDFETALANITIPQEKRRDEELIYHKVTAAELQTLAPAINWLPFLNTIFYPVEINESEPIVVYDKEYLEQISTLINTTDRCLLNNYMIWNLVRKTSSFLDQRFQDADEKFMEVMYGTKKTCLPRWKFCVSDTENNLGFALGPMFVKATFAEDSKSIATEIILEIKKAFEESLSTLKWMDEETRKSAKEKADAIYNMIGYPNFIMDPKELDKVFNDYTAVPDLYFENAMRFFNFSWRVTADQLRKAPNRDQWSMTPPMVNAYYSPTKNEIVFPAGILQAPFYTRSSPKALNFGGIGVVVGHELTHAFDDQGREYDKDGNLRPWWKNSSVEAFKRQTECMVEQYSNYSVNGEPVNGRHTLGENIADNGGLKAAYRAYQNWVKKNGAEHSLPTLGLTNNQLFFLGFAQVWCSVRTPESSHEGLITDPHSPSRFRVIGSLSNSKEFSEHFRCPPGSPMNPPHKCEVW
Put plainly: (§3) Inhibition of Endothelin-converting enzyme 1 (ECE). The gist of the method: (§4)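 Recombinant human ECE-1c from Cos-7 cells, 4 µg total protein per well, preincubated 10 min at 37 °C in 50 mM tris-maleate pH 6-8 with or without rising inhibitor concentrations. Reaction started with 20 µM (Pya21-(p-NO2)Phe22)bigET(19-35) (Km 20 µM), run 1 h at 37 °C, stopped by cooling. Fluorescence read at ex 340/em 400 nm.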

In test [4] the target is T1, Neprilysin. The description is as §1. In short, it runs like this: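 NEP purified from rabbit kidney (final 250 ng/mL) preincubated 10 min at 37 °C with or without increasing inhibitor concentrations in 50 mM Tris-HCl pH 7.4. Reaction stopped after 1 h with DMSO.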
The source holds these as a separate data set.

Test [5] deals with T3, Endothelin-converting enzyme 1. The test is described as §3. The source holds these as a separate data set.
For test [6], the target named is T2, Angiotensin-converting enzyme. Put plainly: Inhibition of Angiotensin I converting enzyme ACE). In short, it runs like this: as §2
Test [7] shares this target. Put plainly: Inhibition of Angiotensin I converting enzyme (ACE) purified from rat testis. In short, it runs like this: as §2
Test [8] concerns the target T3, Endothelin-converting enzyme 1. Kind of test: Inhibition activity towards human recombinant Endothelin-converting enzyme 1 (hECE-1c) expressed in Cos-7 cells. It counts as cell-based. In short, it runs like this: as §4
The target of test [9] is T1, Neprilysin. Put plainly: Inhibition of neutral endopeptidase (NEP) isolated from rabbit kidney. The gist of the method: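 Rabbit kidney NEP purified to homogeneity, final 250 ng/mL, preincubated 10 min at 37 °C with or without rising inhibitor concentrations in 50 mM Tris-HCl pH 7.4. Then 50 µM DGPA (Dansyl-Gly-(p-NO2)Phe-β-Ala; Km 37 µM) added for 1 h. Stopped with DMSO. Fluorescence read at ex 340/em 530 nm.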

As for `O=C(O)[C@H](Cc1ccc2c(c1)oc1ccccc12)NCP(=O)(O)O`, 2300 nM corresponded to half-maximal inhibition in test [1] (IC50).
Take `O=P(O)(O)C(CCc1cccc2ccccc12)N[C@@H](Cc1ccc(-c2ccccc2)cc1)c1nnn[nH]1` (stereo partly drawn): the Ki is more than 10000 nM in test [2], 0.0108 µM in [3] and 2.2 nM in [4].
For `O=C1N[C@H](C(=O)O)CCCCCCc2cccc(c2)CC1CS` (stereo partly drawn), the values for the IC50 in test [5], in test [1] and in test [6] were 620 nM, 4 nM and 175 nM, respectively.
As for `C[C@H](CS)C(=O)N1CCC[C@H]1C(=O)O` [CAPTOPRIL], the inhibition constant Ki in [3] is more than 10 µM; in [4] it was more than 1000 nM.
Take `O=C(O)CNC(=O)C(CS)Cc1ccccc1` (stereo not drawn) [THIORPHAN]: the Ki in test [2] is more than 100 nM; in [3] it was more than 10 µM.
With `O=C(O)C(Cc1c[nH]c2ccccc12)NC(=O)C(CS)C(c1ccccc1)c1ccccc1` (stereo not drawn), the Ki was 250 nM in test [2], more than 10 µM in test [3] and 140 nM in [4].
Molecule `CS(=O)(=O)N[C@@H](CCCCN)C(=O)N[C@@H](Cc1ccccc1)P(=O)(O)CC1(C(=O)N[C@@H](Cc2c[nH]c3ccccc23)C(=O)O)CCCC1` returned an IC50 in test [1] of 90 nM.
On to `O=C(O)C(Cc1c[nH]c2ccccc12)NC(=O)C(CS)C1CCc2ccccc21` (stereo not drawn), for which the Ki amounted to 20 nM in [7], 100 nM in [8] and 1.8 nM in [9].
